{"data": "Assay results from different studies", "target": "Calcium/calmodulin-dependent protein kinase kinase 1 (CAMKK1, Homo sapiens, UniProt Q8N5S9)", "note": "Protocols differ between the studies behind these lines."}
{"SMILES": "O=C(O)[C@@H]1[C@@H](Cn2nnc3ccccc3c2=O)CC[C@H]1C(=O)c1ccc(OCCC2CCOCC2)cc1", "read-out": "cell-free assay", "technique": "competition with immobilised ligand", "tested at": "1 µM", "remaining binding [%]": 100}
{"SMILES": "Nc1ncc2c(n1)-c1c([nH]c3ccc(C#CC4CC4)cc13)CCCC2", "read-out": "binding", "technique": "competition with immobilised ligand", "tested at": "1 µM", "remaining binding [%]": 98}
{"SMILES": "CN(CCCC(F)(F)F)c1nccc(-c2cnn3ncccc23)n1", "read-out": "binding", "tested at": "1 µM", "remaining binding [%]": 100}
{"SMILES": "Cc1noc([C@H]2C[C@@H](c3ccc(C(F)(F)F)cc3)CN(C(=O)N3CCS(=O)(=O)C3)C2)n1", "read-out": "cell-free assay", "technique": "competition with immobilised ligand", "tested at": "1 µM", "remaining binding [%]": 100}
{"SMILES": "N[C@@H]1CCN(c2nccc(-c3cnn4ncccc34)n2)C1", "read-out": "binding", "tested at": "1 µM", "remaining binding [%]": 100}
{"SMILES": "CNCc1ccccc1-c1csc([C@H](C)Nc2nc(C)nc3cc(OC)c(OC)cc23)c1", "read-out": "cell-free assay", "technique": "competition with immobilised ligand", "tested at": "1 µM", "remaining binding [%]": 99}
{"SMILES": "FC(F)(F)Oc1cccc(-c2cnc3ccc(-c4ccncc4)nn23)c1", "read-out": "cell-free assay", "technique": "competition with immobilised ligand", "tested at": "5 µM", "remaining binding [%]": 43}
{"SMILES": "CC1CCCN1c1nccc(-c2cnn3ncccc23)n1 (stereo not shown)", "read-out": "binding", "tested at": "1 µM", "remaining binding [%]": 100}
{"SMILES": "O=C(c1ccc(Nc2ncc(Cl)c(-c3cc4ccccc4s3)n2)cc1)N1CCC(N2CCCC2)CC1", "read-out": "binding", "technique": "competition with immobilised ligand", "tested at": "1 µM", "remaining binding [%]": 91}
{"SMILES": "C[C@@H]1CCN(c2nccc(-c3cnn4ncccc34)n2)C1", "read-out": "binding", "tested at": "1 µM", "remaining binding [%]": 87}
{"SMILES": "CS(=O)(=O)NCC[C@H](NC(=O)c1cncc2c1cnn2-c1ccc(F)cc1)c1ccnc(S(C)(=O)=O)c1", "read-out": "cell-free assay", "technique": "competition with immobilised ligand", "tested at": "1 µM", "remaining binding [%]": 100}
{"SMILES": "O=C(c1ccc(Nc2nccc(-c3cc4ccccc4s3)n2)cc1)N1CCC(N2CCCC2)CC1", "read-out": "binding", "technique": "competition with immobilised ligand", "tested at": "1 µM", "remaining binding [%]": 93}
{"SMILES": "COc1cnc(Nc2cccc(S(N)(=O)=O)c2)nc1N1CCN(c2ccccc2)C(=O)C1", "read-out": "binding", "technique": "competition with immobilised ligand", "tested at": "1 µM", "remaining binding [%]": 100}
{"SMILES": "O=C(c1ccc(Nc2ncc(Cl)c(-c3ccc(Cl)s3)n2)cc1)N1CCC(N2CCCC2)CC1", "read-out": "binding", "technique": "competition with immobilised ligand", "tested at": "1 µM", "remaining binding [%]": 86}
{"SMILES": "CN(C)c1nccc(-c2cnn3ncccc23)n1", "read-out": "binding", "tested at": "1 µM", "remaining binding [%]": 78}
{"SMILES": "Cc1nc(C2CCN(C(=O)c3ccc(OC(F)(F)F)cc3N)CC2)c2ncc(N3CCN(C)CC3)cc2n1", "read-out": "cell-free assay", "technique": "competition with immobilised ligand", "tested at": "1 µM", "remaining binding [%]": 100}
{"SMILES": "COc1cnc(Nc2cccc(S(N)(=O)=O)c2)nc1N1CCN(c2ccccc2)CC1", "read-out": "binding", "technique": "competition with immobilised ligand", "tested at": "1 µM", "remaining binding [%]": 92}
{"SMILES": "CN(C)c1nccc(-c2cnc3ncccn23)n1", "read-out": "binding", "tested at": "1 µM", "remaining binding [%]": 100}
{"SMILES": "CO[C@H]1CC[C@H](CNc2ccc(S(=O)(=O)NC(=O)c3ccc(N4CCN(CC5=C(c6ccc(Cl)cc6)CC(C)(C)CC5)CC4)cc3Oc3cnc4[nH]ccc4c3)cc2[N+](=O)[O-])CC1", "read-out": "cell-free assay", "technique": "competition with immobilised ligand", "tested at": "1 µM", "remaining binding [%]": 83}
{"SMILES": "C[C@@H](c1ccc(-n2cnc3c(N)ncnc32)cc1)N1CCc2nn(C)c(Cc3ccccc3)c2C1=O", "read-out": "binding", "technique": "competition with immobilised ligand", "tested at": "0.1 µM", "remaining binding [%]": 100}
{"SMILES": "CC(=O)Nc1c(C(C)=O)c(=O)n(C)c2nc(-c3ccc(Cl)cc3Cl)c(-c3ccc(Cl)cc3)cc12", "read-out": "cell-free assay", "technique": "competition with immobilised ligand", "tested at": "1 µM", "remaining binding [%]": 100}
{"SMILES": "O=C(Nc1c[nH]nc1C(=O)NC1CCNCC1)c1cc(F)cc(F)c1", "read-out": "binding", "technique": "competition with immobilised ligand", "tested at": "1 µM", "remaining binding [%]": 90}
